Columns and labels:
[1] = cited from earlier work
[2] = In vitro plasma stability / metabolite identification; assay type: in vitro ADME; conditions: 10 μM, 37 °C, 60 min incubation
Outline: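 Mouse plasma was spiked at 10 μM and shaken at 37 °C. Triplicate aliquots at 0 and 60 min were quenched with 2 volumes of ice-cold acetonitrile containing 5 μM losartan, then centrifuged at 12000g for 10 min. Supernatant was diluted 1:1 with water. Parent loss and metabolites were tracked by C18 LC–ESI-TOF MS.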

[3] = Stability under GCPII enzyme assay conditions; assay type: physicochemical; conditions: 30 m in aqueous buffer; pH 8.0
rhGCPII = rhGCPII (Homo sapiens, UniProt Q04609); assay: GCPII radioenzymatic inhibition assay with 3H-NAAG; assay type: biochemical; conditions: relative to compound 1
rhGCPII, sequence (Q04609 whole entry): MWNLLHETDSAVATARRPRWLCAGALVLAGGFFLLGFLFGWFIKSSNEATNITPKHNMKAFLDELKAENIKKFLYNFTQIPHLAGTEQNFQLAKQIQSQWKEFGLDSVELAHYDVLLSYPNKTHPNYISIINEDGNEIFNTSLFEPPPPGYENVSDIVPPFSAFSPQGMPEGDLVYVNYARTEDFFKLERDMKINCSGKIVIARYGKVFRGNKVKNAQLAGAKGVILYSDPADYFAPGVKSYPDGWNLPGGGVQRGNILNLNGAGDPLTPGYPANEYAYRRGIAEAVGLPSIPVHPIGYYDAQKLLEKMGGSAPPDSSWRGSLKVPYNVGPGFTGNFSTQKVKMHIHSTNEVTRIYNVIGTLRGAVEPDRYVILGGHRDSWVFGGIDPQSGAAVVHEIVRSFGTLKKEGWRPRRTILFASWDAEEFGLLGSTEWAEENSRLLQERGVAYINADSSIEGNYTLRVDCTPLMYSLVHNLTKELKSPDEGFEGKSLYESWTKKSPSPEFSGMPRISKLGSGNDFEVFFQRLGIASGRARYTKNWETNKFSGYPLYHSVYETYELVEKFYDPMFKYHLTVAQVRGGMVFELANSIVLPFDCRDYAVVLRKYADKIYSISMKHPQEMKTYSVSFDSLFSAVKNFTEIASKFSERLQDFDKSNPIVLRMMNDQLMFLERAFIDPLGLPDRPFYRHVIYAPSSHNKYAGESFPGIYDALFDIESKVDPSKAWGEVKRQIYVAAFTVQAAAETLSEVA
Outline: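 Recombinant human GCPII was started with a mix of 0.31 μM NAAG plus 15 nM 3H-NAAG (concentrations in the added mix). After 20 min, the reaction was stopped with 200 mM potassium phosphate, 50 mM EDTA and 2 mM β-mercaptoethanol, pH 7.4. Released glutamate was isolated by ion exchange and counted by scintillation. IC50 was fitted from inhibition curves.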

[4] = Plasma levels of 1 after single oral dose in mice; assay type: in vivo, mouse; conditions: dose equivalent of 10 mg/kg of 1, plasma 30 min after administration
Outline: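 Male CD-1 mice (25–30 g) got a single oral dose of 10 mg/kg parent equivalent in 50 mM HEPES-buffered saline, pH 7.4, made the same day. At 30 min, mice were killed with pentobarbital and blood taken by cardiac puncture into heparin. Plasma (200g, 15 min; stored −80 °C) was assayed by C18 LC-MS/MS, parent transition 279.986 > 203.066/247.173, losartan internal standard. Mean ± SEM, n = 3.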

[5] = system: rat chronic constriction injury model of neuropathic pain; assay: Chronic constrictive injury; assay type: in vivo; conditions: rat CCI
Outline: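 Male Sprague–Dawley rats (200–250 g, n = 10–15/group) received four loose chromic gut ligatures, 1 mm apart, on the sciatic nerve. From day 10 post-surgery, hind-paw withdrawal latency to a plantar thermal stimulus was read to 0.1 s (normal response within 15 s). Difference score: nonligated minus ligated. Sessions twice weekly, 3 days apart. Daily oral gavage, 1 h pre-test. Gabapentin 50/100 mg/kg po as control. Student's t-test.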

SMILES | stability / bioconversion in mouse plasma (in words) [2] | plasma levels of 1 following oral administration of prodrug (in words) [4] | further results
O=C(CCC(Cc1ccc(C(=O)O)cc1)C(=O)O)NO (stereo not drawn) [Compound 1, 4-Carboxy-α-[3-(hydroxyamino)-3-oxopropyl]-benzenepropanoic acid] | completely stable |  | distribution to sciatic nerves (in words) [1]: good distribution to sciatic nerves
Cc1oc(=O)oc1CONC(=O)CCC(Cc1ccc(C(=O)O)cc1)C(=O)O (stereo not shown) [Compound 17, 4-(2-Carboxy-5-(((5-methyl-2-oxo-1,3-dioxol-4-yl)methoxy)-amino)-5-oxopentyl)benzoic Acid] |  | equal or higher | stability under GCPII enzyme assay conditions (in words) [3]: partial hydrolysis to 1; fold less potency compared to 1 (GCPII inhibition) (rhGCPII): 12 fold
NCC1(CC(=O)O)CCCCC1 [gabapentin, reference compound] |  |  | reversal of allodynia (positive control) ([5]; 100 mg/kg po daily, maintained throughout the dosing period): significantly reversed allodynia
CC(=O)Oc1ccc(CONC(=O)CCC(Cc2ccc(C(=O)OCOC(=O)OC(C)C)cc2)C(=O)O)cc1 (stereo not shown) [Compound 30, 5-(((4-Acetoxybenzyl)oxy)amino)-2-(4-((((isopropoxycarbonyl)-oxy)methoxy)carbonyl)benzyl)-5-oxopentanoic Acid] | completely hydrolyzed |  | 
CCOC(=O)c1ccc(CC(CCC(=O)NOCc2ccc(OC(C)=O)cc2)C(=O)O)cc1 (stereo not shown) [Compound 23, 5-(((4-Acetoxybenzyl)oxy)amino)-2-(4-(ethoxycarbonyl)benzyl)-5-oxopentanoic Acid] | not converted into 1 |  | 
CC(=O)Oc1ccc(CONC(=O)CCC(Cc2ccc(C(=O)O)cc2)C(=O)O)cc1 (stereo not shown) [Compound 12, 4-(5-(((4-Acetoxybenzyl)oxy)amino)-2-carboxy-5-oxopentyl)-benzoic Acid] | complete conversion of prodrug 12 to 1 | equal or higher | effect on absolute latency of the sham operated side ([5]; 4.6 mg/kg/day po): no significant effect; first day of significantly reduced thermal hyperalgesia ([5]; 12 at 4.6 mg/kg/day po (3 mg/kg equivalent of 1)): 4 days
CC(=O)ONC(=O)CCC(Cc1ccc(C(=O)O)cc1)C(=O)O (stereo not shown) [Compound 7, 4-(5-(Acetoxyamino)-2-carboxy-5-oxopentyl)benzoic Acid] |  | equal or higher | 

Source: paper PMC5795597 (Journal of medicinal chemistry, 2017)
